In ChEMBL document CHEMBL3044872, “Synthesis and quantitative structure-activity relationships of fluorine-containing 4,4-dihydroxylmethyl-2-aryliminooxazo(thiazo)lidines as trehalase inhibitors” (J Agric Food Chem, 2001):

Tests used:
[1] = tested on: Drosophila melanogaster; test: Insecticidal activity against adult Drosophila melanogaster cultured on compound-treated corn media assessed as inhibition of flight at 200 ppm after 48 hr relative to control; format: functional
How it was run: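 Wild-type adult flies fed corn medium containing compound for 48 h. Flies ether-anesthetized for 2 min and glued by the abdomen to the arm of a computer-monitored flight mill; flown at 25 °C under natural light. Inhibition % = (1 − treated flight distance/untreated flight distance) × 100.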

[2] = biological target: T1, Uncharacterized protein (Sus scrofa, UniProt I3LIR5); test: Inhibition of Sus scrofa (pig) trehalase using trehaloase as substrate incubated for 15 min prior to substrate addition measured after 1.5 hr by spectrophotometric analysis
T1 sequence (I3LIR5 whole entry): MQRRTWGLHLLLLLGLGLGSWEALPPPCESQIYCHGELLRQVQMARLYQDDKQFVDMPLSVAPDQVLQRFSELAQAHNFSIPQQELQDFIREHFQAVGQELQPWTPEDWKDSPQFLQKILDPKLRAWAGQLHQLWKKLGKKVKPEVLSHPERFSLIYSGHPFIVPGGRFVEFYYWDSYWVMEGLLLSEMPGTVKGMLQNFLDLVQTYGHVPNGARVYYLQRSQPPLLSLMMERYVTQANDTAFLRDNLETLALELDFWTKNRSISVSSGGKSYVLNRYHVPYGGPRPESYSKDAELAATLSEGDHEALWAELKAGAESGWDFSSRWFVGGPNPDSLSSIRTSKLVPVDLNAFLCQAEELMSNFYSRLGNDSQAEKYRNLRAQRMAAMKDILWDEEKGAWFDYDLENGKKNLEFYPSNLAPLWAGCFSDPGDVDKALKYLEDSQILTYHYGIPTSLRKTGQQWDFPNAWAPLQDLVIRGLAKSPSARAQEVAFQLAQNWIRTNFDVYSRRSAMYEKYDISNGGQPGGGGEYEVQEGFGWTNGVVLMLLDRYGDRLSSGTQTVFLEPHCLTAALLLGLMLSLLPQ
How it was run: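 Porcine trehalase (1.08 µg) in […], pH 5.5, preincubated with compound in DMSO for 15 min at 37 °C. […] added, then incubated 1.5 h at 37 °C. Stopped with Ba(OH)2/Zn(OH)2 and centrifuged. Glucose measured by glucose oxidase/peroxidase/ABTS (30 min, room temperature), A660, against a glucose standard curve. At least 5 concentrations; expressed as pIC50.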

[3] = tested on: Drosophila melanogaster; test: Larvicidal activity against Drosophila melanogaster at 200 ppm relative to control; format: functional
How it was run: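 One hundred wild-type eggs placed on 8 cm3 yeast/corn meal/agar medium containing compound at 200 ppm, dissolved in DMSO.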

[4] = biological target: T2, Trehalase (Bombyx mori, UniProt P32358); test: Inhibition of Bombyx mori trehalase
T2 sequence (P32358 whole entry): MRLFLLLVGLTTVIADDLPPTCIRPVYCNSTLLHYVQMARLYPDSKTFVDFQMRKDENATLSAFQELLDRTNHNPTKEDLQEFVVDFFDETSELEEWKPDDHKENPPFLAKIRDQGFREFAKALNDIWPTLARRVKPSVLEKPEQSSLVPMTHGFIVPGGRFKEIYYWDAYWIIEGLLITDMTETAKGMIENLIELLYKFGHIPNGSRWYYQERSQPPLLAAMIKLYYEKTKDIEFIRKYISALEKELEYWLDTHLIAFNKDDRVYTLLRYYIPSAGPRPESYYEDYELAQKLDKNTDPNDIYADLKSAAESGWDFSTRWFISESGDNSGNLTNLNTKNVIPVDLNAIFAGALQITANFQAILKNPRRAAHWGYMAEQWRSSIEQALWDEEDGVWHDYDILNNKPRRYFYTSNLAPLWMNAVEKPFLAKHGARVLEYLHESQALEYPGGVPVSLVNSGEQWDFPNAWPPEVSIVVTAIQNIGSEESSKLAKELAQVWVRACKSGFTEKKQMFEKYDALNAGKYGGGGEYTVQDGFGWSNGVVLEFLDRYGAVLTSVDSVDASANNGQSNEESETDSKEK

Compound | inhibition at 200 ppm [1] [%] | IC50 [2] [µM] | Activity [3] [%] | IC50 [4] [µM]
OCC1(CO)CS/C(=N\c2ccccc2F)N1 | 45.4 | 832 | 66.5 | –
OCC1(CO)CS/C(=N\c2ccc(F)c(Cl)c2)N1 | 49.7 | 240 | 76 | –
OCC1(CO)CO/C(=N\c2ccc(F)c(Cl)c2)N1 | 37.2 | 35.5 | 65 | –
OCC1(CO)CO/C(=N\c2ccccc2F)N1 | 30.7 | 75.9 | 45.2 | –
OCC1(CO)CS/C(=N\c2ccc(F)cc2)N1 | 37.2 | 575 | 60.4 | –
OCC1(CO)CO/C(=N\c2ccc(F)cc2F)N1 | 2.7 | 891 | 17.2 | –
OCC1(CO)CO/C(=N\c2ccc(F)cc2)N1 | 35.7 | 263 | 56.3 | –
OCC1(CO)CS/C(=N\c2ccc(F)cc2F)N1 | 1.7 | 6170 | 35.1 | –
OCC1(CO)CS/C(=N\c2ccc(F)c(F)c2F)N1 | 26.9 | 708 | 65.3 | –
OC[C@H]1O[C@H](NC2=N[C@@H]3[C@H](O2)[C@@H](O)[C@H](O)[C@]3(O)CO)[C@H](O)[C@@H](O)[C@@H]1O [TREHAZOLIN] | – | – | – | 0.049
OCC1(CO)CO/C(=N\c2ccc(F)c(F)c2F)N1 | 16.6 | 85.1 | 50.4 | –
